Results as given in PMC3349182 (British Journal of Cancer, 2012).
Entries after “also recorded” stand apart in the source; their conditions may differ.

Columns and labels:
[1] = Plasma pharmacokinetics of E7080; type: in vivo, human
How it was run: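 Patients took oral drug once daily after an overnight fast. Blood and urine were sampled after a single dose and after multiple dosing. Drug concentrations were measured by LC-MS/MS. tmax, Cmax, AUC0-24, AUC0-∞, AUC0-τ, t½, CL/F and V/F were calculated. Terminal-phase parameters were omitted where too few terminal data points were available.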

[2] = system: patients with advanced, refractory solid tumours; test: Anti-tumour efficacy by Response Evaluation Criteria in Solid Tumours; type: in vivo, human
How it was run: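 Patients took oral drug once daily on an empty stomach after an overnight fast, with only clear fluids within 2 h of dosing. Dosing was continuous in 28-day cycles until progressive disease or unacceptable toxicity. Tumour response was assessed by RECIST measurements, with CT imaging.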

[3] = system: patients with advanced radioiodine-refractory differentiated thyroid cancer; settings: preliminary results, phase II; ref Sherman et al, 2011; cited from earlier work
[4] = Food-effect investigation; type: in vivo, human
How it was run: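 At the MTD, patients were randomised to take the cycle 1 day 15 dose fed (after a high-fat meal) or fasted (overnight fast ⩾10 h). The day 22 dose was taken in the reverse state, with no food for 4 h after either dose. Plasma levels were measured by LC-MS/MS. The 90% CIs for log-transformed fed/fasted Cmax and AUC0-24 were derived by ANOVA; 80–125% was taken as no food effect.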

[5] = 0.2–6.4 mg per day, 21 patients
[6] = 25 mg, eleven patients, high-fat meal vs overnight fast

## COc1cc2nccc(Oc3ccc(NC(=O)NC4CC4)c(Cl)c3)c2cc1C(N)=O [E7080]
[1]; 0.2 to 32 mg
  Dose dependence of exposure and Cmax: dose-linear kinetics; also recorded: increased linearly with increasing dose
[1]; after 4 weeks' administration, once daily
  Accumulation after multiple dosing: no drug accumulation
[1]; after a single dose
  Time to maximum concentrations: ≤ 3 h
[2]; 25 mg per day, 24 patients
  Best response: Not evaluated, %: 0 (0) %
  Best response: Partial response, %: 13%
  Best response: Progressive disease, %: 8%
  Best response: Stable disease, %: 67%
[2]; 32 mg per day, 7 patients
  Best response: Not evaluated, %: 0 (0) %
  Best response: Partial response, %: 29%
  Best response: Progressive disease, %: 0 (0) %
  Best response: Stable disease, %: 43%
[2]; [5]
  Best response: Not evaluated, %: 5%
  Best response: Partial response, %: 0 (0) %
  Best response: Progressive disease, %: 24%
  Best response: Stable disease, %: 19%
[2]; 12–20 mg per day, 30 patients
  Best response: Not evaluated, %: 3%
  Best response: Partial response, %: 7%
  Best response: Progressive disease, %: 23%
  Best response: Stable disease, %: 50%
[2]; Total, 82 patients
  Best response: Not evaluated, %: 2 (2) %
  Best response: Partial response, %: 9%
  Best response: Progressive disease, %: 17%
  Best response: Stable disease, %: 46%
[2]; all doses
  Clinical benefit (PR rate plus SD rate), % of patients: 55%
  Clinical benefit (PR rate plus SD rate), n patients: 45
[2]; of nine patients with renal cancer
  Patients with renal cancer with PR: Four
[2]; one patient with melanoma (largest decrease)
  Decrease in the sum of the longest tumour diameters: approximately 85%
[2]; one patient with melanoma, after 32 weeks' treatment
  Overall reduction in tumour size (CT): 77%
[2]; one patient with renal cancer, after 24 weeks' treatment
  Overall reduction in tumour size (CT): 51%
[2]; patients with melanoma, n=14
  Median progression-free survival (95% CI): 217 days
[2]; patients with renal cancer, all dose cohorts, n=9
  Median progression-free survival (95% CI): 477 days
[3]
  Objective response rate: 59%
[4]; [6]
  AUC ratio fed/fasted (90% CI): 1.00 (90% CI 0.83–1.20)
  Cmax ratio fed/fasted (90% CI): 0.98 (90% CI 0.73–1.31)
[4]; fasted group
  tmax (median): 2.0 h
[4]; fed group
  tmax (median): 5.0 h
